This passage reports CC50 results from ChEMBL document CHEMBL1150163, “Steroidal glycosides from the leaves of Cestrum nocturnum” (2002).

The structures appear in SMILES notation. Values after ≈ are worked out from the molar mass of the structure shown. Where only a bound is given, the exact number is not on record here.

The subject of the assay is HSC-2. In words: Cytotoxicity against human HSC2 cells after 24 hrs by MTT assay. To be noted: HSC-2, 24 h, read-out: LD50 (the source's name). The class given is functional. A digest of the protocol:
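HSC-2 oral squamous carcinoma cells grown as monolayers in DMEM with 10% heat-inactivated FBS, 37 °C, 5% CO2. Seeded at 6 × 10^3 cells/well, incubated 24 h, washed, then exposed to compounds for 24 h. MTT (0.2 mg/mL) for 4 h, DMSO lysis, absorbance at 540 nm. LD50 (50% reduction in viable cells) read from dose-response curve.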
(In general: Tetrazolium dyes change colour on reduction, which living cells bring about.)
In the case of `CC(=O)C1=CC[C@H]2[C@@H]3CC=C4C[C@@H](O[C@@H]5O[C@H](CO)[C@H](O[C@@H]6O[C@H](CO)[C@@H](O)[C@H](O[C@@H]7OC[C@@H](O)[C@H](O)[C@H]7O)[C@H]6O[C@@H]6O[C@H](CO)[C@@H](O)[C@H](O[C@@H]7O[C@H](CO)[C@@H](O)[C@H](O)[C@H]7O)[C@H]6O)[C@H](O)[C@H]5O)[C@H](O)C[C@]4(C)[C@H]3CC[C@]12C`, the CC50 turned out to be 192 µg/mL (≈ 173 µM).

On to `CC(=O)[C@H]1[C@@H](OC(=O)CC[C@@H](C)CO[C@@H]2O[C@H](CO)[C@@H](O)[C@H](O)[C@H]2O)C[C@H]2[C@@H]3CC=C4C[C@@H](O[C@@H]5O[C@H](CO)[C@H](O[C@@H]6O[C@H](CO)[C@@H](O)[C@H](O[C@@H]7OC[C@@H](O)[C@H](O)[C@H]7O)[C@H]6O[C@@H]6O[C@H](CO)[C@@H](O)[C@H](O[C@@H]7O[C@H](CO)[C@@H](O)[C@H](O)[C@H]7O)[C@H]6O)[C@H](O)[C@H]5O)[C@H](O)C[C@]4(C)[C@H]3CC[C@@]21C`, for which the CC50 is more than 300 µg/mL.

Turning to `C[C@@H]1CC[C@@]2(OC1)O[C@H]1C[C@H]3[C@@H]4CC=C5C[C@@H](O[C@@H]6O[C@H](CO)[C@H](O[C@@H]7O[C@H](CO)[C@@H](O)[C@H](O[C@@H]8OC[C@@H](O)[C@H](O)[C@H]8O)[C@H]7O[C@@H]7O[C@H](CO)[C@@H](O)[C@H](O[C@@H]8O[C@H](CO)[C@@H](O)[C@H](O)[C@H]8O)[C@H]7O)[C@H](O)[C@H]6O)[C@H](O)C[C@]5(C)[C@H]4CC[C@]3(C)[C@H]1[C@@H]2C`, the CC50 came out at 2.7 µg/mL (≈ 2.23 µM).

Regarding `C[C@@H]1C(=O)O[C@H]2C[C@H]3[C@@H]4CC=C5C[C@@H](O[C@@H]6O[C@H](CO)[C@H](O[C@@H]7O[C@H](CO)[C@@H](O)[C@H](O[C@@H]8OC[C@@H](O)[C@H](O)[C@H]8O)[C@H]7O[C@@H]7O[C@H](CO)[C@@H](O)[C@H](O[C@@H]8O[C@H](CO)[C@@H](O)[C@H](O)[C@H]8O)[C@H]7O)[C@H](O)[C@H]6O)[C@H](O)C[C@]5(C)[C@H]4CC[C@]3(C)[C@H]21`, the CC50 was more than 300 µg/mL.

Turning to `CO[C@]1(CC[C@@H](C)CO[C@@H]2O[C@H](CO)[C@@H](O)[C@H](O)[C@H]2O)O[C@H]2C[C@H]3[C@@H]4CC=C5C[C@@H](O[C@@H]6O[C@H](CO)[C@H](O[C@@H]7O[C@H](CO)[C@@H](O)[C@H](O[C@@H]8OC[C@@H](O)[C@H](O)[C@H]8O)[C@H]7O[C@@H]7O[C@H](CO)[C@@H](O)[C@H](O[C@@H]8O[C@H](CO)[C@@H](O)[C@H](O)[C@H]8O)[C@H]7O)[C@H](O)[C@H]6O)[C@H](O)C[C@]5(C)[C@H]4CC[C@]3(C)[C@H]2[C@@H]1C`, the CC50 is 6.1 µg/mL (≈ 4.34 µM).

On to `CC1=C(CC[C@@H](C)CO[C@@H]2O[C@H](CO)[C@@H](O)[C@H](O)[C@H]2O)O[C@H]2C[C@H]3[C@@H]4CC=C5C[C@@H](O[C@@H]6O[C@H](CO)[C@H](O[C@@H]7O[C@H](CO)[C@@H](O)[C@H](O[C@@H]8OC[C@@H](O)[C@H](O)[C@H]8O)[C@H]7O[C@@H]7O[C@H](CO)[C@@H](O)[C@H](O[C@@H]8O[C@H](CO)[C@@H](O)[C@H](O)[C@H]8O)[C@H]7O)[C@H](O)[C@H]6O)[C@H](O)C[C@]5(C)[C@H]4CC[C@]3(C)[C@@H]12`, for which the CC50 is more than 300 µg/mL.

As for `C/C(C(=O)CC[C@@H](C)CO[C@@H]1O[C@H](CO)[C@@H](O)[C@H](O)[C@H]1O)=C1/C(=O)C[C@H]2[C@@H]3CC=C4C[C@@H](O[C@@H]5O[C@H](CO)[C@H](O[C@@H]6O[C@H](CO)[C@@H](O)[C@H](O[C@@H]7OC[C@@H](O)[C@H](O)[C@H]7O)[C@H]6O[C@@H]6O[C@H](CO)[C@@H](O)[C@H](O[C@@H]7O[C@H](CO)[C@@H](O)[C@H](O)[C@H]7O)[C@H]6O)[C@H](O)[C@H]5O)[C@H](O)C[C@]4(C)[C@H]3CC[C@]12C`, the CC50 worked out at 281 µg/mL (≈ 203 µM).

Consider `C/C(C(=O)CC[C@@H](C)CO[C@@H]1O[C@H](CO)[C@@H](O)[C@H](O)[C@H]1O)=C1/C(=O)C[C@H]2[C@@H]3CC=C4C[C@@H](O[C@@H]5O[C@H](CO)[C@H](O[C@@H]6O[C@H](CO)[C@@H](O)[C@H](O[C@@H]7OC[C@@H](O)[C@H](O)[C@H]7O)[C@H]6O[C@@H]6O[C@H](CO)[C@@H](O)[C@H](O)[C@H]6O)[C@H](O)[C@H]5O)[C@H](O)C[C@]4(C)[C@H]3CC[C@]12C`, for which the CC50 is more than 300 µg/mL.

Consider `C[C@@H]1CC[C@@]2(OC1)O[C@H]1C[C@H]3[C@@H]4CC=C5C[C@@H](O[C@@H]6O[C@H](CO)[C@H](O[C@@H]7O[C@H](CO)[C@@H](O)[C@H](O[C@@H]8OC[C@@H](O)[C@H](O)[C@H]8O)[C@H]7O[C@@H]7O[C@H](CO)[C@@H](O)[C@H](O[C@@H]8O[C@H](CO)[C@@H](O)[C@H](O)[C@H]8O)[C@H]7O)[C@H](O)[C@H]6O)[C@H](O)C[C@]5(C)[C@H]4CC[C@]3(C)[C@@]1(O)[C@@H]2C`, for which the CC50 came to 4.4 µg/mL (≈ 3.59 µM).

With `C[C@H]1CO[C@]2(C[C@@H]1O[C@@H]1O[C@H](CO)[C@@H](O)[C@H](O)[C@H]1O)O[C@H]1C[C@H]3[C@@H]4CC=C5C[C@@H](O[C@@H]6O[C@H](CO)[C@H](O[C@@H]7O[C@H](CO)[C@@H](O)[C@H](O[C@@H]8OC[C@@H](O)[C@H](O)[C@H]8O)[C@H]7O[C@@H]7O[C@H](CO)[C@@H](O)[C@H](O[C@@H]8O[C@H](CO)[C@@H](O)[C@H](O)[C@H]8O)[C@H]7O)[C@H](O)[C@H]6O)[C@H](O)C[C@]5(C)[C@H]4CC[C@]3(C)[C@H]1[C@@H]2C`, the CC50 is more than 300 µg/mL.

For the compound `COc1cccc2c1C(=O)c1c(O)c3c(c(O)c1C2=O)C[C@@](O)(C(=O)CO)C[C@@H]3O[C@H]1C[C@H](N)[C@H](O)[C@H](C)O1` [DOXORUBICIN], the CC50 amounted to 2.5 µg/mL (≈ 4.6 µM).
